Data from ChEMBL document CHEMBL4808187, “Antiarrhythmic Hit to Lead Refinement in a Dish Using Patient-Derived iPSC Cardiomyocytes” (J Med Chem, 2021).
pEC50, pIC50: −log10 of the molar value. Activity calls are given as the source filed them. The rule behind the calls is not given here.

Key:
[1] = Tmax in Sprague-Dawley rat at 5 mg/kg, iv measured upto 25 hrs by LCMS analysis; type: ADME, organism-based; settings: in vivo
[2] = Half life in Sprague-Dawley rat at 25 mg/kg, po measured upto 25 hrs by LCMS analysis; type: ADME, organism-based; settings: in vivo
[3] = Metabolic stability in human liver S9 fraction assessed as compound remaining at 50 uM after 1 hr by HPLC method; type: ADME, subcellular; settings: read-out: Stabilty
Method in brief: (§1)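 Human liver microsomes (0.4–0.5 mg protein) or S-9 (1 mg) with 50 μM compound in 50 mM potassium phosphate pH 7.4 plus NADPH-generating system, 37 °C shaking for 0, 7, 15, 30, 60 min; stopped with cold acetonitrile; HPLC C18, isocratic water/acetonitrile with 0.05% TFA, UV 275.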

[4] = Toxicity in ip dosed BALB/c mouse assessed as lethal dose; type: organism-based; settings: in vivo
[5] = Cmax in Sprague-Dawley rat at 5 mg/kg, iv measured upto 25 hrs by LCMS analysis; type: ADME, organism-based; set-up: route intravenous, dose 5 mg/kg, time <=25; settings: in vivo
[6] = Metabolic stability in human liver microsomes assessed as compound remaining at 50 uM after 1 hr by HPLC method; type: ADME, Microsome; settings: read-out: Stabilty; method in brief: as §1
[7] = Toxicity in BALB/c mouse assessed as lethargy at 100 mg/kg, ip monitored for 30 mins; type: organism-based; settings: in vivo, 0.5 h
[8] = Cmax in Sprague-Dawley rat at 25 mg/kg, po measured upto 25 hrs by LCMS analysis; type: ADME, organism-based; set-up: route oral, dose 25 mg/kg, time <=25; settings: in vivo
[9] = Oral bioavailability in Sprague-Dawley rat at 25 mg/kg measured upto 25 hrs by LCMS analysis; type: ADME, organism-based; settings: in vivo
[10] = AUC in Sprague-Dawley rat at 5 mg/kg, iv measured upto 25 hrs by LCMS analysis; type: ADME, organism-based; set-up: route intravenous, dose 5 mg/kg, time <=25; settings: in vivo
[11] = Half life in Sprague-Dawley rat at 5 mg/kg, iv measured upto 25 hrs by LCMS analysis; type: ADME, organism-based; settings: in vivo
[12] = Tmax in Sprague-Dawley rat at 25 mg/kg, po measured upto 25 hrs by LCMS analysis; type: ADME, organism-based; settings: in vivo
[13] = AUC in Sprague-Dawley rat at 25 mg/kg, po measured upto 25 hrs by LCMS analysis; type: ADME, organism-based; set-up: route oral, dose 25 mg/kg, time <=25; settings: in vivo
[14] = Toxicity in BALB/c mouse assessed as central nervous system effects at 100 mg/kg, ip; type: organism-based; settings: in vivo
Heart = test: Antiarrhythmic activity in H2O2-perfused Sprague-Dawley rat heart assessed as resolution of arrhythmias to normal sinus rhythm at 10 uM after 30 to 40 mins; type: functional, tissue-based; settings: time 30-40 min
Method in brief: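 Perfused ex vivo hearts from aged rats; continuous perfusion of H2O2 (0.1 mM) induces EADs and ectopic beats progressing to VT/VF; test compound perfused at 10 μM with H2O2 still present; rhythm followed for conversion to sinus rhythm.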

[15] = Toxicity in BALB/c mouse assessed as behavioral effects at 100 mg/kg, ip monitored for 30 mins; type: organism-based; settings: in vivo, 0.5 h
Method in brief: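 Adult male BALB/c mice, four per compound, 100 mg/kg i.p.; behaviour (lethargy, immobilization, seizures, shaking) observed for 30 min; lethality recorded at 24 h.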

[16] = Metabolic stability in human liver microsomes assessed as half life at 50 uM measured upto 60 mins by HPLC method; type: ADME, Microsome; method in brief: as §1
[17] = Metabolic stability in human liver S9 fraction assessed as half life at 50 uM measured upto 60 mins by HPLC method; type: ADME, subcellular; method in brief: as §1
[18] = Antiarrhythmic activity in patient-derived hiPSC-CMs carrying LQT3 mutation assessed as shortening of action potential duration; type: functional, Homo sapiens; settings: ipsc-cm; read-out: EC50
[19] = Chemical stability in pH 7.4 phosphate buffer assessed as half life at 100 uM by RP-HPLC analysis; type: physicochemical
[20] = Chemical stability in pH 3 phosphate buffer assessed as half life at 100 uM by RP-HPLC analysis; type: physicochemical
[21] = Antiarrhythmic activity in hiPSC-CMs assessed as prolongation of action potential; set-up: species or system Homo sapiens, iPSC-CM; settings: for EC50: ipsc-cm
[22] = (§2) Antiarrhythmic activity in patient-derived hiPSC-CMs carrying LQT3 mutation assessed as cessation dose for cell beating; type: functional, Homo sapiens, iPSC-CM
[23] = Inhibition of potassium channel (unknown origin) expressed in CHO cells assessed as reduction in potassium current by automated patch clamp method; type: cell-based
[24] = Antiarrhythmic activity in hiPSC-CMs assessed as cessation dose of cell beating; settings: human, ipsc-cm
Cytochrome P450 3A5 = Cytochrome P450 3A5 (Homo sapiens, UniProt P20815); test: Drug metabolism assessed as human CYP3A5-mediated metabolism per ug protein; type: ADME; settings: recombinant enzyme
Sequence of Cytochrome P450 3A5 (P20815 whole entry): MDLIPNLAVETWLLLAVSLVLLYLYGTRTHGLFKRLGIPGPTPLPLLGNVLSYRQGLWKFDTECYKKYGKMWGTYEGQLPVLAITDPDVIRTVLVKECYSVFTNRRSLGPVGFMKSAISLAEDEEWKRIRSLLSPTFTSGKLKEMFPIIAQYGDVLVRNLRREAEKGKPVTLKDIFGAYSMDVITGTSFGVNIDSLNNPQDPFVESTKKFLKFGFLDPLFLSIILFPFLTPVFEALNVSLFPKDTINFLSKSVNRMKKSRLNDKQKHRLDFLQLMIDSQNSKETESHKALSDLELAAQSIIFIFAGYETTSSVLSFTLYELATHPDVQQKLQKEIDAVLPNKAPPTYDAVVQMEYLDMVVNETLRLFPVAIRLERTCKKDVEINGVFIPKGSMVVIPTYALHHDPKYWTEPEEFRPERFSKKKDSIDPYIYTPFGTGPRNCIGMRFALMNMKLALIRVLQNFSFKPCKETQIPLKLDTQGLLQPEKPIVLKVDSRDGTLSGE

[25] = Antiarrhythmic activity in hiPSC-CMs assessed as dose for induction of early after depolarizations; settings: human, ipsc-cm
Cytochrome P450 3A4 = Cytochrome P450 3A4 (Homo sapiens, UniProt P08684); test: Drug metabolism assessed as human CYP3A4-mediated metabolism per ug protein; type: ADME; settings: recombinant enzyme
Sequence of Cytochrome P450 3A4 (P08684 whole entry): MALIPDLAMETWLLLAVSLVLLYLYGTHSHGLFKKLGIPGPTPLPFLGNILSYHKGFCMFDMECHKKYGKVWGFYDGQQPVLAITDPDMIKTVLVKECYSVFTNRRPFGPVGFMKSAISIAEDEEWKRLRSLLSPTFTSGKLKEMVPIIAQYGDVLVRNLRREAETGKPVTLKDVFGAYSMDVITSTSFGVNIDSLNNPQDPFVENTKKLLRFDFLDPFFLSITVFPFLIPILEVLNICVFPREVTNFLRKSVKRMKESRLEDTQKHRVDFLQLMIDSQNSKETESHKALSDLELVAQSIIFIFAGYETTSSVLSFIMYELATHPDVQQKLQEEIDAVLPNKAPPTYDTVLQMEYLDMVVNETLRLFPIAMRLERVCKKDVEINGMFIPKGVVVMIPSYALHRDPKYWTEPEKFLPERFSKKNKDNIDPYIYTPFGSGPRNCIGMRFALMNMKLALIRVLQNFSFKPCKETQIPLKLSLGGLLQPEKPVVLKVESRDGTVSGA

Cytochrome P450 2D6 = Cytochrome P450 2D6 (Homo sapiens, UniProt P10635); test: Drug metabolism assessed as human CYP2D6-mediated metabolism per ug protein; type: ADME; settings: recombinant enzyme
Sequence of Cytochrome P450 2D6 (P10635 whole entry): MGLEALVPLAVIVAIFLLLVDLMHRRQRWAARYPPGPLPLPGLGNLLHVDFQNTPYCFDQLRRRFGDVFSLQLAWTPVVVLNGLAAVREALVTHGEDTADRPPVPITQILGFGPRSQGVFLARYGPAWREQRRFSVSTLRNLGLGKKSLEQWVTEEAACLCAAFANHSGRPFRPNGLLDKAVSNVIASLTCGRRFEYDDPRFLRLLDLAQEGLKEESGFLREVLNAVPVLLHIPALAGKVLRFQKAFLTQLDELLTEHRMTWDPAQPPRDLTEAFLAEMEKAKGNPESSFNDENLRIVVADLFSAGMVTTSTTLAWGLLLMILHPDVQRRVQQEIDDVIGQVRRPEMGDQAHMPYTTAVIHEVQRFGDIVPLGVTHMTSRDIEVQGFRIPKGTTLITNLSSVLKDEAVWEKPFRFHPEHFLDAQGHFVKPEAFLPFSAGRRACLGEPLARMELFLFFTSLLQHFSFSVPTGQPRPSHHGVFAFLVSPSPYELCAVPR

[26] = Inhibition of sodium channel (unknown origin) expressed in HEK cells assessed as reduction in peak sodium current by automated patch clamp method; type: cell-based; settings: Homo sapiens, HEK293
[27] = Inhibition of sodium channel (unknown origin) expressed in HEK cells assessed as reduction in late inward sodium current by automated patch clamp method; type: cell-based; settings: Homo sapiens, HEK293
Homo sapiens [28] = species on record: Homo sapiens; test: Selectivity index, ratio of IC50 for potassium channel (unknown origin) expressed in CHO cells assessed as reduction in potassium current to IC50 for sodium channel (unknown origin) expressed in HEK cells assessed as reduction in late inward sodium current
[29] = Antiarrhythmic activity in patient-derived hiPSC-CMs carrying LQT3 mutation assessed as fold shortening of action potential duration relative to control; type: functional, Homo sapiens, iPSC-CM
[30] = Antiarrhythmic activity in patient-derived hiPSC-CMs carrying LQT3 mutation assessed as shortening dose of action potential; type: functional, Homo sapiens, iPSC-CM
[31] = Antiarrhythmic activity in hiPSC-CMs assessed as fold prolongation of action potential relative to control; settings: human, ipsc-cm
Homo sapiens [32] = species on record: Homo sapiens; test: Selectivity index, ratio of IC50 for potassium channel (unknown origin) expressed in HEK cells assessed as reduction in potassium current to IC50 for sodium channel (unknown origin) expressed in HEK cells assessed as reduction in late inward sodium current; type: cell-based
Homo sapiens [33] = species on record: Homo sapiens; test: Selectivity index, ratio of IC50 for sodium channel (unknown origin) expressed in HEK cells assessed as reduction in peak sodium current to IC50 for sodium channel (unknown origin) expressed in HEK cells assessed as reduction in late inward sodium current; type: cell-based
iPSC-CM = test: as §2; type: functional; settings: Homo sapiens

| SMILES | pIC50 [23] | pIC50 [26] | pIC50 [27] | Tmax [1] [h] | t1/2 [2] [h] | remaining at 1 h, 50 µM [3] [%] | LD50 [4] [mg/kg] | Cmax [5] [ng/mL] | Cmax [8] [ng/mL] | bioavailability [9] [%] | AUC [10] [ng·h/mL] | t1/2 [11] [h] | Tmax [12] [h] | AUC [13] [ng·h/mL] | pEC50 [18] | Activity [22] [µM] | Activity [24] | Activity [25] | fold change (FC) [29] | Activity [30] [µM] | other results |
| --- | --- | --- | --- | --- | --- | --- | --- | --- | --- | --- | --- | --- | --- | --- | --- | --- | --- | --- | --- | --- | --- |
| Cl.N[C@H](COc1ccccc1C(F)(F)F)c1ccccc1 |  |  |  | 0.17 | 6.5 | > 95 | > 200 | 219 | 226 | 42 | 407 | 3.8 | 1.5 | 1008 |  |  |  |  |  |  | remaining at 1 h, 50 µM [6]: > 95%; Activity [7]: Toxic; Activity [14]: Toxic |
| Cl.N[C@@H](COc1ccccc1C(F)(F)F)c1ccccc1 |  |  |  | 0.18 | 5.3 | > 95 | > 200 | 249 | 258 | 100 | 280 | 1.2 | 1.5 | 1556 |  |  |  |  |  |  | remaining at 1 h, 50 µM [6]: > 95%; Activity (Heart): Active; Activity [15]: Non-Toxic |
| Cc1cc(C)cc(OC[C@H](N)c2ccccc2)c1.Cl |  |  |  |  |  |  | > 200 |  |  |  |  |  |  |  |  |  |  |  |  |  | half-life at 50 µM [16]: 6.77 h; half-life at 50 µM [17]: 16.9 h; Activity [15]: Non-Toxic |
| Cc1ccccc1OC[C@H](N)c1ccccc1.Cl |  |  |  |  |  |  |  |  |  |  |  |  |  |  |  |  |  |  |  |  | half-life at 50 µM [16]: 6.08 h; half-life at 50 µM [17]: 6.8 h |
| Cc1cc(C)cc(OC[C@@H](N)c2ccccc2)c1.Cl |  |  |  |  |  | > 95 | > 200 |  |  |  |  |  |  |  |  |  |  |  |  |  | remaining at 1 h, 50 µM [6]: > 95%; Activity [7]: Toxic; Activity [14]: Toxic |
| Cc1cccc(C)c1OCC(C)N (stereo not drawn) [MEXILETINE] | 4.27 |  |  | 0.17 | 11 |  |  | 289 | 167 | 37 | 447 | 10.6 | 1 | 839 | 5.74 |  | Not Active | 200 µM |  | 22 | pEC50 ([21]; Homo sapiens, iPSC-CM, read-out: EC50): 4.69; Activity (iPSC-CM): inactive; Drug metabolism (Cytochrome P450 3A5): 48.8 pmol/min; Drug metabolism (Cytochrome P450 3A4): 46.2 pmol/min; Drug metabolism (Cytochrome P450 2D6): 6 pmol/min |
| COCCNC(COc1cccc(C)c1C)c1ccccc1.Cl (racemic) | 4.56 | 4.59 | 6.13 |  |  |  |  |  |  |  |  |  |  |  | 5.24 | 200 | Not Active | Not Active | 1.508 | 133 | half-life at 100 µM [19]: > 720 h; half-life at 100 µM [20]: > 720 h; Ratio IC50 (Homo sapiens [33]): 34.5; Activity [31]: Not Active |

Continued, in another order:

| pIC50 [23] | pIC50 [26] | pIC50 [27] | SMILES | Tmax [1] [h] | t1/2 [2] [h] | remaining at 1 h, 50 µM [3] [%] | LD50 [4] [mg/kg] | Cmax [5] [ng/mL] | Cmax [8] [ng/mL] | bioavailability [9] [%] | AUC [10] [ng·h/mL] | t1/2 [11] [h] | Tmax [12] [h] | AUC [13] [ng·h/mL] | pEC50 [18] | Activity [22] [µM] | Activity [24] | Activity [25] | fold change (FC) [29] | Activity [30] [µM] | other results |
| --- | --- | --- | --- | --- | --- | --- | --- | --- | --- | --- | --- | --- | --- | --- | --- | --- | --- | --- | --- | --- | --- |
| 4.43 | 4.39 | 5.98 | Cl.NC(COc1ccccc1C(F)(F)F)c1ccccc1 (racemic) | 0.17 | 6.5 |  |  | 250 | 226 | 38 | 544 | 3.2 | 1.5 | 1008 | > 6.10 | 66 | 66 µM | Not Active | 1.783 | 22 | half-life at 100 µM [19]: > 720 h; half-life at 100 µM [20]: > 360 h; EC50 [21]: Not Active; Drug metabolism (Cytochrome P450 3A5): 42.6 pmol/min; Drug metabolism (Cytochrome P450 3A4): 15.4 pmol/min; Drug metabolism (Cytochrome P450 2D6): 43.6 pmol/min; Ratio IC50 (Homo sapiens [28]): 36.1 |
| 4.01 | 3.79 | 4.29 | Cc1ccc(C)c(OCC(N)C2CC2)c1.Cl (stereo not drawn) |  |  |  |  |  |  |  |  |  |  |  | 7.66 | 200 | 200 µM | 66 µM | 1.11 | 66 | fold change (FC) [31]: 1.686; Ratio IC50 (Homo sapiens [32]): 1.9 |
| 5.15 | 4.70 | 5.99 | Cl.NC(COc1cc(C(F)(F)F)cc(C(F)(F)F)c1)c1ccccc1 (stereo not drawn) |  |  |  |  |  |  |  |  |  |  |  | 4.64 | 66 | 133 µM | Not Active | 1.208 | 22 | EC50 [21]: Not Active; Ratio IC50 (Homo sapiens [33]): 19.4 |
